Rows were chosen to be rich in hits. Some 3% of all compounds tested hit in one or more screens of this group.
5HT1E ag: agonists of human 5-HT1E serotonin receptor; P28566; CHO 5-HT1E Ga15 NFAT-bla reporter, FRET; 0% DMSO wells, 100% control agonist wells; activation, % at 6 µM; 65,000 compounds, 0.69% hits; AID 574;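 active = activation above a set limit, the screen-wide mean activation plus 3 SD, cut at about 8.5% in these data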;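 also: 100% = positive control agonist at 1 µM giving full maximal response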
S1P3 agonist: activates the human S1P3 receptor; S1P3 NFAT-BLA reporter cells, agonism, FRET ratio; relative to 1 µM S1P, basal subtracted; Q99500; 60,000 compounds, 0.1% hits; AID 373; activation, % at 4.5 µM;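 active = activation above the screen-wide mean plus 3 SD, cut at about 4.5% in these data, passing the limit was not always enough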
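Material: Human S1P3 NFAT-BLA reporter CHO cells | Incubation: Overnight plating, 4 h compound 37 °C, 2 h substrate RT | Signal: FRET β-lactamase substrate fluorescence, excitation 405 nm, 460/535 nm emission ratio, background-subtracted | Compound: 4.5 µM final, single dose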
5HT1a ag: agonists of human 5-HT1a serotonin receptor; 65,000 compounds, 0.56% hits; CHO 5-HT1a Ga15 NFAT-bla reporter, FRET ratio; 0% basal, 100% maximal reference agonist; activation, % at 10 µM;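 active = activation above the screen-wide mean activation plus 3 SD, cut at about 19% in these data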;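 also: 0% = DMSO wells and 100% = 5-CT at EC100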
HTR1E antagonist: antagonists of human 5-HT1E serotonin receptor; P28566; CHO 5-HT1E Ga15 NFAT-bla reporter, FRET, antagonist; inhibition, % at 6 µM; 65,000 compounds, 0.99% hits; AID 571;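 active = inhibition above a set limit, the mean inhibition across every tested compound plus 3 SD, cut at about 29% in these data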;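 also: signal is the 460 over 535 nm emission ratio of beta-lactamase substrate; 0% = agonist plus DMSO wells and 100% = wells without agonist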
S1P1 ag pot: agonists and agonism potentiators of human S1P1 receptor | S1P1 CRE-bla cells, forskolin, beta-lactamase FRET, potentiator mode; S1P1 agonist co-added at EC20, 2 nM; 100% = saturating reference agonist, 0% = basal | P21453 | AID 449 | activation, % at 9.5 µM | 56,000 compounds, 0.57% hits;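 active = activation above a cutoff set at the mean activation of all tested compounds plus 3 SD, cut at about 54% in these data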;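 also: forskolin at 4 µM as EC80 and the EC20 agonist is SEW2871; 100% = SEW2871 at its EC100 plus forskolin at EC80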
Target sequence (P21453 whole entry, looked up): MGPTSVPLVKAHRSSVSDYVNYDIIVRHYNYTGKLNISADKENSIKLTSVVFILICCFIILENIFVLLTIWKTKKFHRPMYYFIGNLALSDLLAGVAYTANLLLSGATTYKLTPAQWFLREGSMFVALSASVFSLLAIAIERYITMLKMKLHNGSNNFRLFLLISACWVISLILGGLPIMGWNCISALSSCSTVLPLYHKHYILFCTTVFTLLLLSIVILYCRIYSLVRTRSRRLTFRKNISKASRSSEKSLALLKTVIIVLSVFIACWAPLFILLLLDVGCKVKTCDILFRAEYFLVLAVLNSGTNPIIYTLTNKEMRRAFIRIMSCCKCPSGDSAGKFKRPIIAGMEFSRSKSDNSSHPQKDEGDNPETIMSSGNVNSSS
5-HT1A blocker: 5-HT1a (human) receptor antagonism | CHO 5-HT1a Ga15 NFAT-bla reporter, antagonist mode | AID 612 | inhibition, % at 10 µM | 62,000 compounds, 0.68% hits;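 active = inhibition above the mean of all tested compounds plus 3 SD, cut at about 43% in these data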;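 also: receptor stimulated by 5-CT agonist at 100 nM near EC80; beta-lactamase reporter measured by ratiometric fluorescence of a cleavable substrate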
The depositor's hits bear a star.

How did Cc1nnc(NC(=O)CSc2nnc(-c3ccoc3C)n2CC(C)C)s1 do in these assays?
5HT1E ag: -1; S1P3 agonist: -1; 5HT1a ag: -1; HTR1E antagonist: -2; S1P1 ag pot: -7; 5-HT1A blocker: -1

Results for Cc1cc(OCC(=O)N2CCCC2)ccc1Cl ?
5HT1E ag: 1; S1P3 agonist: -1; 5HT1a ag: -3; HTR1E antagonist: -2; S1P1 ag pot: -2; 5-HT1A blocker: -14

What do the screens show for `CCOC(=O)c1c(C)nc2ncccn12`?
5HT1E ag: 0; S1P3 agonist: 0; 5HT1a ag: 0; HTR1E antagonist: 8; S1P1 ag pot: -5; 5-HT1A blocker: -12

Results for COc1ccccc1NC(=O)Nc1nnc(C(C)C)s1 ?
5HT1E ag: 0; S1P3 agonist: -3; 5HT1a ag: 0; HTR1E antagonist: 29*; S1P1 ag pot: 21

How did Cc1c(C#N)sc2nc(-c3ccccc3)nc(N3CCCC3)c12 do in these assays?
5HT1E ag: 1; S1P3 agonist: -2; 5HT1a ag: -2; HTR1E antagonist: -9; S1P1 ag pot: -10; 5-HT1A blocker: 9

What do the screens show for `O=C(NCCc1ccccc1)/C(=N\O)c1ccccc1`?
5HT1E ag: 0; S1P3 agonist: -1; 5HT1a ag: -5; HTR1E antagonist: -1; S1P1 ag pot: -26

What do the screens show for `O=C(O)C1CCCN(S(=O)(=O)c2ccc(Cl)s2)C1` (stereo not given)?
5HT1E ag: 1; S1P3 agonist: 0; 5HT1a ag: 0; HTR1E antagonist: -8; S1P1 ag pot: -13; 5-HT1A blocker: 6

What do the screens show for `C=CCn1c(SCC(=O)N2CCOCC2)nc2scc(-c3ccco3)c2c1=O`?
5HT1E ag: -2; S1P3 agonist: -1; 5HT1a ag: 29*; HTR1E antagonist: 13; S1P1 ag pot: -27; 5-HT1A blocker: 1

Results for Cc1nc2ccc3nc(NC(=O)C4COc5ccccc5O4)sc3c2s1 (stereo not given) ?
5HT1E ag: 0; S1P3 agonist: 0; 5HT1a ag: -1; HTR1E antagonist: -2; S1P1 ag pot: 67*; 5-HT1A blocker: -9

Results for CC(C)C(=O)NC(c1ccco1)c1ccc2cccnc2c1O (stereo not given) ?
5HT1E ag: -1; S1P3 agonist: -2; 5HT1a ag: -1; HTR1E antagonist: 30*; S1P1 ag pot: 4; 5-HT1A blocker: 39

What do the screens show for `Cc1cc(-c2nn3c(-c4ccccc4)nnc3s2)c2ccccc2n1`?
5HT1E ag: 2; S1P3 agonist: 0; 5HT1a ag: -1; HTR1E antagonist: 30*; S1P1 ag pot: -111; 5-HT1A blocker: 0

What do the screens show for `O=C(O)C1CCCCC1C(=O)N1CC=C(c2ccccc2)CC1` (stereo not given)?
5HT1E ag: 22*; S1P3 agonist: -1; 5HT1a ag: 6; HTR1E antagonist: 3; S1P1 ag pot: 12; 5-HT1A blocker: 3

How did COC(=O)C1=COC(C)C2CN3CCc4c([nH]c5ccccc45)C3CC12 (stereo not given) do in these assays?
5HT1E ag: 3; S1P3 agonist: 0; 5HT1a ag: 20*; HTR1E antagonist: 4; S1P1 ag pot: -12; 5-HT1A blocker: 18

How did CS(=O)(=O)c1nc(-c2ccco2)cc(C(F)(F)F)n1 do in these assays?
5HT1E ag: -1; 5HT1a ag: -5; HTR1E antagonist: 100*; 5-HT1A blocker: 103*

How did Cc1ccc2c(CSc3nc4ccccc4c(=O)n3CCCO)cc(=O)oc2c1 do in these assays?
5HT1E ag: 0; S1P3 agonist: 0; 5HT1a ag: -1; HTR1E antagonist: 33*; S1P1 ag pot: -20; 5-HT1A blocker: 16

How did CCOc1ccc(C2=Nn3c(nnc3-c3ccc(OC)cc3)SC2)cc1 do in these assays?
5HT1E ag: 2; S1P3 agonist: 1; 5HT1a ag: 0; HTR1E antagonist: 39*; S1P1 ag pot: -34; 5-HT1A blocker: 15

How did N=c1n(Cc2ccccc2)c2ccccc2n1CC(O)c1ccco1 (stereo not given) do in these assays?
5HT1E ag: 0; S1P3 agonist: 0; 5HT1a ag: -4; HTR1E antagonist: 0; S1P1 ag pot: -1; 5-HT1A blocker: 13

How did CCN1CCN(C(=O)Cn2ncc3ccsc3c2=O)CC1 do in these assays?
5HT1E ag: 0; S1P3 agonist: 0; 5HT1a ag: -2; HTR1E antagonist: 6; S1P1 ag pot: -29; 5-HT1A blocker: -6

Results for Cc1cc(Oc2ccc(-c3ccccc3)cc2)n2ncnc2n1 ?
5HT1E ag: 0; S1P3 agonist: 0; 5HT1a ag: -3; HTR1E antagonist: 34*; S1P1 ag pot: 6; 5-HT1A blocker: 46*

How did Cn1nnnc1SCC(=O)N1CCN(c2ccccc2)CC1 do in these assays?
5HT1E ag: 0; S1P3 agonist: -2; 5HT1a ag: -6; HTR1E antagonist: 0; S1P1 ag pot: -2; 5-HT1A blocker: 4

Results for Cn1cnnc1SCC(=O)Nc1ccccc1Sc1ccccc1 ?
5HT1E ag: 0; S1P3 agonist: 1; 5HT1a ag: 311*; HTR1E antagonist: -4; S1P1 ag pot: 7; 5-HT1A blocker: -10

How did COc1cc(C(=O)Nc2nc3ccccc3[nH]2)cc(OC)c1OC do in these assays?
5HT1E ag: 0; S1P3 agonist: -1; 5HT1a ag: -1; HTR1E antagonist: 10; S1P1 ag pot: -29; 5-HT1A blocker: -5

How did CCc1nc(C)c(C#N)c2cc(OC)c(OC)cc12 do in these assays?
5HT1E ag: 0; S1P3 agonist: 0; 5HT1a ag: 3; HTR1E antagonist: 44*; S1P1 ag pot: -60; 5-HT1A blocker: 12

How did O=C(Nc1ccc(N2CCOCC2)cc1)c1cnsn1 do in these assays?
5HT1E ag: -1; S1P3 agonist: -2; 5HT1a ag: -2; HTR1E antagonist: 1; S1P1 ag pot: 13; 5-HT1A blocker: -14

How did Cc1ccc2nc(SCC(=O)NC(=O)NCc3ccco3)[nH]c2c1 do in these assays?
5HT1E ag: 0; S1P3 agonist: 0; 5HT1a ag: -2; HTR1E antagonist: 7; S1P1 ag pot: 6; 5-HT1A blocker: 15

Results for CCOc1ccccc1-n1nnnc1SCc1nc2ccccc2s1 ?
5HT1E ag: 0; S1P3 agonist: 0; 5HT1a ag: -2; HTR1E antagonist: 14; S1P1 ag pot: -20; 5-HT1A blocker: 14

What do the screens show for `CSc1nc2ccccc2n1CC(=O)Nc1ccccc1`?
5HT1E ag: -1; S1P3 agonist: -1; 5HT1a ag: -1; HTR1E antagonist: 2; S1P1 ag pot: -7; 5-HT1A blocker: 15

Compound activity: PubChem, The Scripps Research Institute Molecular Screening Center
